Rows were chosen to be rich in hits. Some 3.5% of all compounds tested hit in one or more screens of this group.
esBAF inh: inhibitors of esBAF chromatin remodeling in mouse ES cells; Bmi1-luciferase knock-in reporter, 24 h; 100% = twice the neutral-well signal; reporter increase, % at 12.5 µM; actives 2% (n = 350,000); AID 602393; in the data active = activation above about 40%; inconclusive = no clear call, values can overlap the other calls;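 note: 0% = median of the plate's neutral control wells and 100% = double that signal; a rise in the Bmi1 reporter signal indicates esBAF inhibition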
Env fusion inh: blocks HIV Env-driven cell-cell fusion | HeLa-JRFL Env/CEM21 cell fusion, luciferase | inhibition, % at 12.3 µM | actives 1.1% (n = 360,000);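 active = mean replicate inhibition score of at least 50 and every replicate individually at or above 50; inconclusive = only one of the two criteria met; inactive = mean below 50 and not all replicates reaching 50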;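 note: 0% = plate neutral controls and 100% = maraviroc near 300 nM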
Wnt act: Wnt/beta-catenin pathway activation; actives 1.2% (n = 300,000); activation, % at 9.35 µM; AID 743398; Wnt/beta-catenin reporter cell assay, activator, plate reader; in the data active = activation above about 30%, passing the limit was not always enough; inconclusive = no clear call, values can overlap the other calls;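 note: 0% = neutral control wells and 100% = positive control wells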
MITF TRPM1 HTS: increases MITF-driven TRPM1 promoter luciferase signal | SK-MEL-5 TRPM1-promoter luciferase, 24 h; % of positive control, neutral wells = 0 | activation, % at 12.5 µM | actives 0.75% (n = 300,000);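 active = mean activation of at least 80% with every replicate also reaching 80%; inconclusive = mean reaches 80% but some replicate falls short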;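 note: 0% = neutral control wells and 100% = parthenolide positive control wells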
Cneo AK release: Cryptococcus neoformans lysis via adenylate kinase release; C. neoformans lysis, adenylate kinase release luminescence, 4 h; normalised: neutral wells 0, clomiphene wells 100; lysis activity, % at 15 µM; actives 0.2% (n = 360,000);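 active = mean lysis activity across replicates of at least 80%, whatever share of replicates individually reach that level; inactive = mean lysis activity below 80%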
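read-out = cell lysis signal | test system = log-phase Cryptococcus neoformans yeast cells | input = cells at 5 × 10^6 per mL | medium = fresh YPD growth medium | signal = luminescent adenylate kinase detection reagent | timing = 4 h at 37 °C static, read 1 h later | dosing = single dose | controls = Clomiphene as positive lysis control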
ERAP1 HTS inh: ERAP1 (human) enzyme inhibition. inhibition, % at 10.7 µM. Q9NZ08. actives 0.15% (n = 340,000). recombinant ERAP1, Leu-AMC fluorescence, 60 min;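 active = mean replicate inhibition of at least 30%, or all replicates individually reaching that 30% level; inactive = mean below 30% and not every replicate reaching it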;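 note: 0% = neutral control wells and 100% = L-leucinethiol positive control wells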
Target sequence (Q9NZ08 whole entry, looked up): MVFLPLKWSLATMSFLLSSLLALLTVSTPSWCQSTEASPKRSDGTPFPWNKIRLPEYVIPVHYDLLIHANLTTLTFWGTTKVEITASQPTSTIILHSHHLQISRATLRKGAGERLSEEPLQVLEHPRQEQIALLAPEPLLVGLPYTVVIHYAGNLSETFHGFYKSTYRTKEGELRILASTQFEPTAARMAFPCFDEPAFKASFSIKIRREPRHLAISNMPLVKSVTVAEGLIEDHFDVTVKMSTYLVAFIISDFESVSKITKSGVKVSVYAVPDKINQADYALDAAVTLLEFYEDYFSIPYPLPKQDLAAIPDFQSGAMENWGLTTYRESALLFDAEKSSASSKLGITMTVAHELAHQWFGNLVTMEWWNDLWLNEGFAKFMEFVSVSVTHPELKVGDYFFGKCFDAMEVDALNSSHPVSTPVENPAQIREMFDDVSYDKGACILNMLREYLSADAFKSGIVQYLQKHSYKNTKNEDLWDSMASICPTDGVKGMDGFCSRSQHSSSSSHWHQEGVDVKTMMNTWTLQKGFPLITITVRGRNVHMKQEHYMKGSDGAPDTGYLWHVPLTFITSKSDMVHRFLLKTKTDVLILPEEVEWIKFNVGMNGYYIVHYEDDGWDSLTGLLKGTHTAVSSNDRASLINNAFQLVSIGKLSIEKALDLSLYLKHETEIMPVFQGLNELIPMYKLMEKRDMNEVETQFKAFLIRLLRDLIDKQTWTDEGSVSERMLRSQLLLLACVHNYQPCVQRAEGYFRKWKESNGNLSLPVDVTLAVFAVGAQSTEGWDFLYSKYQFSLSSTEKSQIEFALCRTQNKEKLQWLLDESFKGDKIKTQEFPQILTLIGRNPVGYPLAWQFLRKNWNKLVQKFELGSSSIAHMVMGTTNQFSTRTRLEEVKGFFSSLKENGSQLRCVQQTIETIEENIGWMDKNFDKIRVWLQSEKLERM
* marks the source's active call; other numbers are inactive results; ? = inconclusive; / = no result given; ! = not confirmed by another sample; [ ] = dose if it differs, or a comment.

SMILES | esBAF inh | Env fusion inh | Wnt act | MITF TRPM1 HTS | Cneo AK release | ERAP1 HTS inh
CN(C)c1cccc(C(=O)NC2CCCCCC2)c1 | 44.0* | -82.7 | / | 59.2 | -2.3 | /
CC(C)c1ccc(NC(=O)COc2ccc(F)cc2C(=O)c2cnn(-c3ccccc3)c2)cc1 | / | -3.6 | / | 39.5 | 3.1 | /
C[C@@H]1CN([C@@H](C)CO)C(=O)c2cccc(NS(=O)(=O)c3ccc(F)cc3)c2O[C@@H]1CN(C)Cc1ccc(-c2ccccc2)cc1 | 4.9 | 75.5*[16.7 µM] | / | / | 31.0 | -1.8
O=C(c1ccc2c(c1)OCO2)N1C[C@@H]2[C@H](c3ccccc31)[C@@H](CO)N2Cc1ccc2c(c1)OCO2 | -2.1 | / | / | / | -0.9 | 5.0
CCCCOC(=O)Nc1ccc(C(C)C)cc1 | 74.8* | / | / | / | -1.5 | /
Cc1ccc(OCC(=O)c2cc(C)n(C3CC3)c2C)c([N+](=O)[O-])n1 | / | / | / | 14.4 | -1.3 | /
Cc1ccc(Nc2nc(N)nc(CSC(=S)N3CCOCC3)n2)c(C)c1 | / | -6.6 | 12.8 | 56.8 | / | -7.1
O=C(Cc1ccccc1)Nc1ccc(NC(=O)c2ccco2)nc1 | 46.2* | -78.7 | 40.3* | / | 1.1 | /
O=C(Cc1ccccc1)N1CC(=O)N2[C@H](C1)[C@@H](c1ccc(C3=CCCC3)cc1)[C@@H]2CO | / | / | / | / | / | 0.5
CCn1c(SC)nnc1-c1nn(-c2ccccc2)ccc1=O | / | -2.9 | -4.3 | 1.4 | -2.4 | 103.1*
COc1ccc(NC(=O)C/C(C)=N/NC(=O)c2cccs2)c([N+](=O)[O-])c1 | 2.3 | -8.9 | 1.8 | -4.2 | -2.0 | 2.6
Cc1ccc(S(=O)(=O)Nc2ccc3c(c2)C(=O)N([C@H](C)CO)C[C@H](C)[C@@H](CN(C)Cc2ccccc2)O3)cc1 | -0.1 | 9.5 | 0.4 | 10.7 | 100.2*! | 1.3
O=C(Nc1ccccc1)Nc1nnc(-c2cccs2)s1 | / | -24.8 | 29.4 | 72.5 | 0.4 | /
C[C@H](CO)N1C[C@H](C)[C@@H](CN(C)C(=O)NC2CCCCC2)Oc2ccc(NC(=O)Cn3cnnn3)cc2CC1=O | -0.7 | -21.1[16.7 µM] | / | / | -1.0 | -1.0
CC(C)c1ccc(N(C(=O)c2ccco2)C(C(=O)NC2CCCC2)c2ccncc2)cc1 (centres undefined) | 46.8* | 61.9* | 5.3 | 46.8 | -0.4 | 1.7
C[C@@H]1CN([C@@H](C)CO)C(=O)c2cccc(NC(=O)c3nc4ccccc4s3)c2O[C@H]1CN(C)C(=O)NC1CCCCC1 | -3.1 | / | / | / | 60.6 | 3.1
Cc1ccc(-c2cc(N)n3nc(-c4ccc(C)cc4)cc3n2)cc1 | -1.4 | / | -1.6 | 11.6 | -0.2 | /
COc1ccc(C#Cc2ccc3c(c2)O[C@H](CN(C)C(C)=O)[C@@H](C)CN([C@@H](C)CO)S3(=O)=O)cc1 | 8.0 | 27.3[16.7 µM] | / | / | 98.4* | -1.2
C[C@H]1CN([C@@H](C)CO)C(=O)c2cc(-c3ccccc3)cnc2O[C@H]1CN(C)C(=O)c1ccccn1 | 6.0 | -1.8[16.7 µM] | / | / | 0.0 | 0.9
Oc1ccccc1CNc1cnc2ccccc2c1 | 53.8* | / | 21.1 | 27.4 | -0.6 | -6.9
CC(Oc1ccc(F)cc1)c1nnc(SCC(=O)N(c2ccccc2)C2CCS(=O)(=O)C2)o1 (centres undefined) | -2.6 | 45.4 | -0.1 | -8.6 | 3.6 | -0.1
CSc1ccc(CNc2ccc(C)cc2)cc1 | 55.3* | -49.5 | / | 59.0 | -0.1 | -3.4
O=C(Nc1ccc(C(F)(F)F)cc1)Nc1ccc2c(c1)[C@@H]1C[C@H](CC(=O)N3CCc4ccccc4C3)O[C@H](CO)[C@@H]1O2 | -1.6 | 81.5*[16.7 µM] | / | / | 6.6 | 1.5
Brc1ccc(/C=C/C=N/Nc2nc3ccccc3s2)cc1 | 25.4 | -123.3 | / | 44.0 | 6.7 | /
O=S(=O)(c1ccccc1)N1CC2(C1)[C@H](c1ccccc1)[C@@H](CO)N2CC1CCOCC1 | / | / | / | / | / | -8.5
SMILES | esBAF inh | Env fusion inh | Wnt act | MITF TRPM1 HTS | Cneo AK release | ERAP1 HTS inh
Cc1nc(Nc2nc3ccccc3o2)nc(C)c1C(=O)Nc1ccc(F)cc1 | / | -6.1 | 43.2* | -8.0 | / | 0.4
c1ccc(-c2csc(Nc3ncccn3)n2)cc1 | / | / | / | 39.7 | / | /
COc1ccc(OC)c(-c2cc(C(=O)N/N=C(\C)c3cccnc3)c3ccccc3n2)c1 | -7.7 | 2.7 | -5.5 | -1.1 | 0.2 | -1.3
O=C(COC(=O)c1c(F)cccc1Cl)NC1CCCCC1 | / | -36.2 | 16.5 | 85.2* | -0.7 | -1.0
COc1ccc(N(CC(=O)Nc2cccc(SC)c2)S(C)(=O)=O)cc1 | 45.3* | / | / | 28.7 | 1.8 | /
O=C(Nc1ccc2c(c1)OCO2)c1ccc(Cl)cc1Cl | -23.0 | -325.8 | 6.3 | 63.6 | -9.3 | -1.5
O=C(O)c1cc(-c2ccc(-c3c(-c4ccc5c(c4)OCO5)noc3-c3ccsc3)cc2)nc2ccccc12 | 68.2* | -52.0 | 22.0 | 96.5* | -2.5 | 17.8

Screening data: PubChem BioAssay, Broad Institute
